# An excerpt weighted towards active compounds, which were near 2% of everything screened.
# HSP90 inh: HSP90 inhibitors, primary screen, cell lysate, luminescence | AID 1789, 2009 | Rabbit reticulocyte lysate, luciferase refolding luminescence, 3 h | Heat shock protein HSP 90 (rabbit reticulocyte lysate; luciferase refolding) | inhibition, % at 5.6 µM | actives 0.91% (n = 290,000);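 active = inhibition above the screen-wide mean plus 3 SD, computed separately per campaign, cut at about 16% in these data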;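 note: 0% = DMSO wells and 100% = 60 µM geldanamycin wells; inhibitors lower the luminescence because luciferase stays unfolded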
# C8 TRAIL sens: viability loss with TRAIL in NB7+C8 cells, primary screen, TRAIL sensitizer project, cell-based, ATPlite luminescence | inhibition (viability loss, TRAIL sensitization), % at 10 µM | actives 1% (n = 360,000);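 active = compounds causing at least 50% loss of cell viability in the single-dose screen, relative to plate controls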
# FLuc inh counter: firefly luciferase enzyme inhibitors, primary screen, artefact control for luciferase-based inhibitor screens, biochemical, luminescence, ATPLite. 10 min. Luciferin 4-monooxygenase (Photinus pyralis), P08659. actives 1.5% (n = 200,000). inhibition, % at 10 µM. AID 1006, 2008;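 active = inhibition above about 50% when tested at 10 µM, limit read from the data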
# Target sequence (P08659 whole entry, looked up): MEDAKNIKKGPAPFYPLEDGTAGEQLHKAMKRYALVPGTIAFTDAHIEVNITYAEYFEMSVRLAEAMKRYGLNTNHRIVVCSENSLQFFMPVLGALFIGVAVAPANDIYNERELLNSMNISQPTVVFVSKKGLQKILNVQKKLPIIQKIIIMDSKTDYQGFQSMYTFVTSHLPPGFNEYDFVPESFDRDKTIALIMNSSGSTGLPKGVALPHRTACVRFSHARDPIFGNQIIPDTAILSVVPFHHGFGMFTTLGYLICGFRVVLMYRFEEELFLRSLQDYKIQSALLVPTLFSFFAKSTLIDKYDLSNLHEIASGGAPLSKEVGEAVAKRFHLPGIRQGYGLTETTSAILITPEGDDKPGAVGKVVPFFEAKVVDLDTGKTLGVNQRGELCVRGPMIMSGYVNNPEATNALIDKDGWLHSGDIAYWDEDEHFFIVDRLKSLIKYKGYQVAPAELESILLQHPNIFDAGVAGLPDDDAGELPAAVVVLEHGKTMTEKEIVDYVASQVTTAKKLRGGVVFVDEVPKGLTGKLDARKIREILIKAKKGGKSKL
# FLuc stim CS: FLuc activators, initial screening, artefact control for FLuc-dependent activation tests, biochemical, ATPlite luminescence; Luciferin 4-monooxygenase (Photinus pyralis), P08659; ATPlite luciferase biochemical, 10 min; 0 = ATP-free wells, 1 = DMSO control; activation factor at 10 µM; 200,000 tested, under 10 active;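 active = luciferase activation factor, scaled between plate controls, of at least 2 with compound at 10 µM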
#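 Assay system: Luciferase/luciferin reagent mix; Medium: PBS as buffer for the ATP substrate; Dosing: test compounds dosed from 2 mM stocks in 100% DMSO; Times: 10 min, room temperature; Signal: luminescence from luciferase reaction; Read-out: luciferase activation; Controls: No-ATP low control, compound-free enzyme-plus-ATP high control.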
# PPC-1+TRAIL kill: compounds killing PPC-1 cancer cells with TRAIL present, primary screen, TRAIL potentiator project, ATPLite luminescence, uHTS | PPC-1 cells + TRAIL, ATPLite viability luminescence | cell killing (% activity), % at 4 µM or 5 µM | actives 0.41% (n = 220,000) | AID 1443, 2008;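 active = cell killing above 50% in the first pass at 4 µM, then a duplicate retest at 5 µM averaging 50% or more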;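 note: plate controls were cells with TRAIL plus DMSO for no effect and medium-only wells lacking cells for full effect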
# PPC1 cytotox: cytotoxicity in PPC-1 cells, confirmation, cytotoxicity control for TRAIL apoptosis potentiator project, cell-based, ATP content luminescence; shares compounds with PPC-1+TRAIL kill; PPC-1 viability, ATPlite luminescence, overnight; cytotoxicity, % at 5 µM; actives 50% (n = 1,200);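 active = reconfirmed compounds whose average cytotoxicity reaches 50% or more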;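 note: 0% = DMSO-treated cells and 100% = wells holding medium but no cells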
# HSP90 confirm: HSP90 inhibitors, confirmation, cell lysate, luminescence; rabbit reticulocyte lysate, luciferase refolding luminescence, 3 h; actives 64% (n = 2,300); inhibition, % at 5.9 µM; shares compounds with HSP90 inh; in the data active = inhibition above about 18%;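 note: 0% = vehicle wells and 100% = reference inhibitor wells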
# luciferase ctr: firefly luciferase inhibitors, HSP90 counter-screen, confirmation, artefact control for HSP90 inhibitor project, biochemical, luminescence, triplicate. shares compounds with HSP90 inh. purified native firefly luciferase. inhibition, % at 5.9 µM. actives 48% (n = 2,300). AID 1847, 2009;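 active = inhibition above the mean inhibition of all tested sample wells plus 3 SD, cut at about 10% in these data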;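 note: 0% = DMSO with luciferase and 100% = wells lacking luciferase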
# * hit, by the source's call; / = not tested or not shown.
SMILES,HSP90 inh,C8 TRAIL sens,FLuc inh counter,FLuc stim CS,PPC-1+TRAIL kill,HSP90 confirm,luciferase ctr,others
O=C(CN1CCC(NC(=O)c2ccccc2F)CC1)Nc1ccc2c(c1)OCCO2,0.0,-5.0,4.4,1,9.4,/,/,PPC1 cytotox=-8.9
CCOc1ccc(NC(=O)Nc2nnc(CC)s2)cc1,17.6*,-10.5,1.2,1,0.5,-1.8,-9.2,
N/C(=N\OC(=O)c1ccc(Br)o1)c1ccccn1,23.2*,23.6,78.5*,0.2,7.8,-0.3,43.7*,
COc1ccc(-c2nc(CN3CCCCC3CCc3ccccn3)c(C)o2)cc1 (stereo unspecified),4.0,17.4,-3.4,1,12.0,/,/,
Oc1ccccc1N=Nc1nc(-c2ccccc2)c(-c2ccccc2)[nH]1,-0.5,-0.5,-1.9,1,20.9,/,/,PPC1 cytotox=23.3
Oc1ccc(-n2cnnn2)cc1,4.2,-12.8,0.1,1,16.6,/,/,PPC1 cytotox=18.3
Cc1ccc(-n2c(-c3ccccc3)c[n+]3c2CCc2ccccc2-3)c(C)c1,2.2,37.2,-8.8,1.1,25.1,/,/,PPC1 cytotox=22.6
S=C(c1ccc(-c2cccc(Cl)c2)o1)N1CCOCC1,4.7,19.1,27.4,0.7,5.1,/,/,
CCNC(=O)C1CCCN(C(=O)c2cccc(C(F)(F)F)c2)CC1 (stereo unspecified),/,-8.2,/,/,/,/,/,
Cc1ccc(-c2nc(-c3ccncc3)no2)c(Cl)c1,27.9*,55.4*,/,/,/,48.1*,46.6*,
Cn1/c(=N/N=C/c2ccc(N3CCOCC3)cc2)sc2ccccc21,-0.6,15.4,23.0,0.8,42.9,/,/,
CCN(CC)CCCNc1nc2cc(OC)c(OC)cc2c2nc(-c3ccccc3)nn12,4.9,10.7,-4.0,1,26.1,/,/,PPC1 cytotox=22.0
Cc1ccnc(Nc2nc3ccccc3o2)n1,21.8*,47.4,68.6*,0.3,45.9,44.9*,22.0*,
Nc1cccc2c1C(=O)N(CCOc1ccccc1F)C2=O,29.6*,-0.6,/,/,/,51.4*,45.3*,
c1ccc(-c2nccc3ccccc23)cc1,/,-10.0,/,/,/,/,/,
CC(C)(C)C(=O)Nc1cc2nn(-c3ccccc3)nc2cc1Cl,79.7*,93.1*,97.1*,0,96.2*,85.4*,85.0*,PPC1 cytotox=96.3*
CCOc1cc(CN2CCN(CCc3ccccc3)C(CCO)C2)ccc1OC (stereo unspecified),26.7*,-1.1,-6.0,1.1,-5.2,-2.5,-6.0,
Cc1ccc(/C=N/Nc2cccc(C(=O)O)c2)s1,24.1*,10.6,23.1,0.8,31.9,85.5*,84.8*,
O=c1nc(-c2ccccc2)n(-c2ccccc2)c2ncccc12,0.2,-4.3,-4.4,1,1.2,/,/,
CN(C(=O)CSc1nnc(-c2ccccc2)o1)c1c(N)n(Cc2ccccc2)c(=O)[nH]c1=O,18.8*,-5.5,4.9,1,17.0,-2.7,-1.1,
CC(=O)OC(Cn1nc(C)cc1C)c1ccccc1 (stereo unspecified),0.3,-1.2,-5.8,1.1,3.8,/,/,PPC1 cytotox=0.2
CC(=O)N(C)/C=C1\Sc2ccccc2C1=O,35.7*,-14.1,-0.3,1,4.8,-1.5,-12.8,
O=C(NCCc1ccccc1)c1ccc([N+](=O)[O-])cc1,23.4*,39.5,66.0*,0.3,11.9,34.2*,29.9*,
COc1ccc(C(=O)/C=C/c2ccccc2F)c(OC(=O)c2ccc([N+](=O)[O-])cc2)c1,18.2*,4.0,-5.7,1.1,2.3,36.6*,-22.5,
COC(=O)c1ccc2nc(-c3cccc(N)c3)cn2c1,36.1*,72.4*,90.3*,0.1,65.8*,71.0*,53.7*,PPC1 cytotox=66.9*
SMILES,HSP90 inh,C8 TRAIL sens,FLuc inh counter,FLuc stim CS,PPC-1+TRAIL kill,HSP90 confirm,luciferase ctr,others
CCOCC(=O)Nc1cc(C(=O)NCCc2ccccc2)ccc1Cl,17.1*,6.5,-0.3,1,2.6,32.0*,-19.6,
C=CCNCc1cccn1-c1sc2c(c1C#N)CCCC2,-4.4,11.8,2.1,1,-3.1,/,/,PPC1 cytotox=7.7
Cc1cc(C(=O)N/N=C/c2ccc(O)c(O)c2O)c(C)n1-c1ccccc1,17.2*,36.2,70.1*,0.3,24.2,2.0,-19.9,
CCN(CC)S(=O)(=O)c1ccc(NN=C2CCN(C)CC2)c([N+](=O)[O-])c1,3.5,0.8,-8.7,1.1,11.4,/,/,
CCCOc1ccc2cc(-c3ccccn3)c(=O)oc2c1,36.0*,89.1*,92.3*,0.1,79.2*,85.0*,79.6*,PPC1 cytotox=80.4*
Nc1ccn([C@@H]2O[C@H](CNCc3ccc(Oc4cc(-n5cccn5)ncn4)cc3)[C@@H](O)[C@H]2O)c(=O)n1,/,-11.5,/,/,/,/,/,
COc1ccc2oc(C(=O)Nc3nc4ccc(S(C)(=O)=O)cc4s3)c(C)c2c1,/,5.3,/,/,/,/,/,
COc1ccc(C2N(c3ccccc3)CCN2c2ccccc2)cc1O,3.0,-5.6,-2.4,1,17.9,/,/,
CCOC(=O)CSc1ncnc2c1cnn2-c1ccc(C)cc1,-1.8,6.3,7.1,0.9,28.1,/,/,PPC1 cytotox=21.7
Cc1ccsc1C(=O)N1CCC1(C)C(=O)NS(=O)(=O)c1ccccc1 (stereo unspecified),/,0.1,/,/,/,/,/,
Cc1ccc(C)c(Cn2nnc3c(=O)[nH]c(C4CCN(S(=O)(=O)c5ccc(S(=O)(=O)N(C)C)cc5)CC4)nc32)c1,22.1*,5.8,/,/,/,19.3*,-1.8,
CC(=O)c1cccc(NC(=O)NNC(=O)CCC(=O)Nc2ccc(C)c(C)c2)c1,-0.7,-15.2,-4.3,1,14.1,/,/,
CCCC(=O)Nc1nc(C)c(-c2csc(Nc3cc(OC)ccc3OC)n2)s1,-0.7,9.8,-10.4,1.1,11.1,/,/,
O=C(NC(=O)c1ccccc1)Nc1ccccn1,74.1*,88.8*,/,/,/,93.0*,85.6*,
CCOc1ccccc1Nc1nc(-c2sc(NC(=O)c3ccccc3)nc2C)cs1,46.3*,/,-7.6,1.1,37.2,25.1*,-6.2,
O=S(=O)(Nc1ccc2c(c1)OCCO2)c1cccc2nsnc12,20.0*,10.6,-2.0,1,17.2,30.9*,49.6*,
O=C(O)c1ccc(-c2nc3ccccc3s2)o1,63.3*,7.9,/,/,3.6,79.7*,23.8*,
O=S1(=O)c2cccc3cccc(c23)N1Cc1ccc(-c2nnco2)cc1,1.9,8.5,-7.8,1.1,0.8,/,/,PPC1 cytotox=3.7
O=C(CN1C(=O)c2ccccc2S1(=O)=O)c1ccccc1Cl,53.2*,46.5,/,/,/,76.2*,-14.9,
O=S(=O)(NCc1ccncc1)c1ccc(F)c(F)c1,/,-3.7,/,/,/,/,/,

# Compound activity (PubChem BioAssay)
